Assay outcomes (PubChem)
CSN inh: inhibitors of human CSN-mediated cullin deneddylation; Q92905; Purified CSN, SCF-Nedd8-OG deneddylation, fluorescence polarization; inhibition, % at 12.5 µM; hit rate 0.38% among 360,000; AID 651999;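 active means pattern-corrected inhibition above about 35%, with an unprinted fluorescence ratio check between 0.5 and 1.5, limit read from the data, passing the limit was not always enough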;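 further: 0% = enzyme with substrate and 100% = substrate without enzyme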
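Material: human Csn5 produced in HEK293T cells; Input: enzyme 0.24 nM; Reagent: SCFSkp2-Nedd8OG substrate at 10 nM final; Dosing: 12.5 µM compound; Incubation: 90 min reaction at room temperature; Detection: fluorescence polarization of the substrate; Evaluation: % inhibition of substrate cleavage by Csn5; Control set: substrate-only high control, full reaction low control.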
HNF4A DNA FP: change in binding of human HNF4 alpha to DNA | P41235 | hit rate 0.3% among 360,000 | activity change, % at 10 µM | HNF4a-FITC DNA binding, fluorescence polarization, 1 h; in the data active means activity change above about 30%, passing the limit was not always enough
TPT1 inh: C. albicans TPT1 enzyme inhibition; hit rate 0.81% among 300,000; recombinant caTPT1, FP RNA substrate dephosphorylation; inhibition, % at 5 µM; AID 1962;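 active means inhibition above the mean of all tested compounds plus 3 SD, set per screening campaign, cut at about 24% in these data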;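 further: plate controls were DMSO alone for no effect and ferristatin control at 100 nM for full effect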
NR1D1 modulator: Rev-erb alpha (human) modulation; Rev-erbα–FITC-DNA binding, fluorescence polarization, 90 min; AID 1259318; activity, % at 10 µM; hit rate 0.79% among 370,000;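 active means activity above about 14%, limit read from the data; passing the limit was not always enough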;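 further: 0% = DMSO wells with 35 nM protein and 100% = DMSO wells with 750 nM protein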
Rev-erbA confirm: Rev-erb alpha (human) modulation, hit confirmation | shares compounds with NR1D1 modulator | Rev-erb alpha FITC-DNA binding, fluorescence polarization, 90 min | activation, % at 25 µM | hit rate 61% among 3,000 | AID 1259319;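 active means activation at or above a set limit, or at least 3 SD above the negative control mean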;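 further: 0% = 35 nM protein with DMSO and 100% = 750 nM protein high control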
RORg counter: counter-screen for Rev-erb alpha modulators: RORgamma DNA binding; shares compounds with NR1D1 modulator; purified RORgamma protein-FITC-DNA binding, fluorescence polarization; IC50, µM; hit rate 8% among 910; AID 1259320;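 active means Compounds whose fitted half-maximal concentration for disrupting protein-DNA binding is below 10 micromolar; the record names Rev-erb in its text, so the target is in doubt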
Active calls of the source: *; i = inactive; . = no result given; + = active, no number. Only some compounds are listed: those with a hit (about 1.7% of all), similar ones and a draw of the others.

SMILES	CSN inh	HNF4A DNA FP	TPT1 inh	NR1D1 modulator	Rev-erbA confirm	others
O=c1oc2ccccc2nc1/C=C(O)/C=C/c1ccc(F)cc1	1.6	3.0	3.3	-4.2	.
O=C(c1ccccc1F)N1C(=O)c2cccc3cccc1c23	2.2	-1.9	-2.5	24.8*	10.1
Cc1cc(NC(=O)CSc2nc(-c3cccs3)nc3ccccc23)no1	-3.8	4.0	.	28.2*	19.5*
C#CCN1C(=O)[C@]2(OC[C@@H]3Cc4ccccc4[C@@H]3C=C2C)c2ccccc21	.	.	.	2.4	.
COC(=O)C1=C(C)N(C)C(=NCc2ccc(C(F)(F)F)cc2)NC1c1cccc(F)c1 (centres undefined)	.	.	.	-4.8	.
COc1ccc(N2C(=O)c3cccc4cccc(c34)C2=O)cc1	3.0	-0.8	-0.3	27.9*	25.5*
Nc1nc(-c2cccs2)c(-c2cccs2)s1	7.3	0.8	-1.8	281.6*	244.4*	RORg counter=i
O=c1oc(-c2ccccc2)cc(Cl)c1Cl	4.3	3.6	-1.6	4.0	.
O=C(CCc1nc2sc3c(c2c(=O)[nH]1)CCCC3)Nc1cccc(Cl)c1	11.1	0.8	7.8	30.3*	20.9*
COCc1cc(C)nc(Nc2ccc(C)cc2C)c1C#N	5.3	0.0	-3.0	28.8*	1.5
O=C(NC1CCCC1)c1cccc2c1C(=O)c1ccc(Cl)cc1S2(=O)=O	-4.5	-4.5	.	-6.4	.
CCc1nnc2sc(-c3ccc(NC(=O)c4ccc5c(c4)OCCO5)cc3)nn12	-3.3	-1.4	2.8	92.1*	57.5*
CCOc1ccccc1NC(=O)CSc1ncnc2c1oc1ccccc12	-6.2	0.2	-1.0	+	+
COc1cccc(CNC(=O)c2nnn(CC(=O)Nc3ccc(Br)cc3)c2N)c1	0.5	4.2	1.1	19.3*	5.7
OC(COCc1ccccc1)CN1CCN(c2ccccc2)CC1 (centres undefined)	-2.1	2.6	1.7	-4.6	.
Cc1ccc(CNC(=O)c2nnn(CC(=O)Nc3cc(C)cc(C)c3)c2N)cc1	25.0	-2.2	2.8	24.3*	20.8*
COc1cc(/C=C2/C(=O)ON=C2c2ccccc2)ccc1O	9.2	0.1	3.5	-0.8	.
CCc1nnc(NC(=O)CSc2nnc(-c3ccccc3NC(=O)c3ccccc3)o2)s1	-0.1	0.2	1.4	28.0*	7.5
CC1(C)Cc2c(sc3c2c(N)nc(=S)n3Cc2ccccc2)CO1	.	.	1.4	110.5*	35.8*	RORg counter=>40
CC(=O)Nc1ccc(-c2cc(-c3ccccc3)nc(-c3ccccc3)n2)cc1	-1.1	2.2	1.3	13.2	.
Cc1ccc(NP(=O)(c2ccc(N(C)C)cc2NC(=O)c2cccs2)N2CCOCC2)cc1 (centres undefined)	-8.5	-1.4	-1.2	24.0*	13.0
COC(=O)c1ccc(CN2C(=O)[C@]3(OCCC=C[C@H]3C)c3cc(OC)ccc32)cc1	.	.	.	2.1	.
